According to ChEMBL document CHEMBL1122607, “Heterocyclic analogues of chlorcyclizine with potent hypolipidemic activity” (J Med Chem, 1984):

Key:
Rattus norvegicus [1] = assay: Hypolipidemic activity was measured as reduction in rat serum triglyceride after oral administration in male Wistar rats at 30 mg / (kg day); type: functional
Procedure, shortened: (§1)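 Cholesterol-fed rats given the test compound orally by gavage on the last 3 days, with controls receiving vehicle (0.5% tragacanth mucilage). After overnight starvation, rats were killed under CO2 3 h after the last dose and bled by cardiac puncture. Serum cholesterol and triglyceride were measured by autoanalyzer and expressed as percentage reduction from control levels, with Student's t test.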

Rattus norvegicus [2] = assay: Minimum effective dose (MED) is the dose (mg/kg)that cause significant reduction in serum cholesterol of 30% compared to concurrent controls.; type: functional; design: unit: mg/kg
Procedure, shortened: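 MED was calculated from the log dose/response curve as the dose giving a statistically significant 30% fall in serum cholesterol versus concurrent controls. Measured in the 3-day oral cholesterol-fed rat screen, or in a 2-week test: groups of eight young male Wistar rats on cholesterol/cholic acid-supplemented or normal diet, dosed orally by gavage daily for 14 days, vehicle 0.5% tragacanth mucilage.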

Rattus norvegicus [3] = assay: Hypolipidemic activity was measured as reduction in rat serum cholesterol after oral administration in male Wistar rats at 10 mg / (kg day); type: functional; procedure, shortened: as §1
Rattus norvegicus [4] = assay: Hypolipidemic activity was measured as reduction in rat serum cholesterol after oral administration in male Wistar rats at 3 mg / (kg day); type: functional; procedure, shortened: as §1
Rattus norvegicus [5] = assay: Hypolipidemic activity was measured as reduction in rat serum triglyceride after oral administration in male Wistar rats at 1; type: functional; procedure, shortened: as §1
[6] = (§2) The therapeutic safety margin (TSM) is the ratio of the minimum lethal dose (mg/kg)to the MED; type: ADME, organism-based; conditions: in vivo
Procedure, shortened: (§3)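 Young male Wistar rats, eight per group, on cholesterol/cholic acid-supplemented or normal diet; graded oral gavage doses daily for 14 days; vehicle controls (0.5% tragacanth mucilage). Mortalities recorded to give the minimum lethal daily dose. After overnight fasting, serum cholesterol assayed by autoanalyzer. MED is the dose giving a significant (t test) 30% cholesterol fall, from the log dose/response curve. TSM = minimum lethal dose/MED.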

Rattus norvegicus [7] = assay: Hypolipidemic activity was measured as reduction in rat serum triglyceride after oral administration in male Wistar rats at 100 mg / (kg day); type: functional; procedure, shortened: as §1
Rattus norvegicus [8] = assay: Hypolipidemic activity was measured as reduction in rat serum cholesterol after oral administration in male Wistar rats at 100 mg/(kg day); type: functional; procedure, shortened: as §1
Rattus norvegicus [9] = assay: Hypolipidemic activity was measured as reduction in rat serum cholesterol after oral administration in male Wistar rats at 1 mg / (kg day); type: functional; procedure, shortened: as §1
Rattus norvegicus [10] = assay: Hypolipidemic activity was measured as reduction in rat serum triglyceride after oral administration in male Wistar rats at 3 mg / (kg day); type: functional; procedure, shortened: as §1
Rattus norvegicus [11] = assay: Hypolipidemic activity was measured as reduction in rat serum cholesterol after oral administration in male Wistar rats at 30 mg / (kg day); type: functional; procedure, shortened: as §1
Rattus norvegicus [12] = assay: Hypolipidemic activity was measured as reduction in rat serum triglyceride after oral administration in male Wistar rats at 10 mg / (kg day); type: functional; procedure, shortened: as §1
Rattus norvegicus [13] = assay: Hypolipidemic activity was measured as reduction in rat serum cholesterol after oral administration in male Wistar rats at 3 mg / (kg day);; type: functional; procedure, shortened: as §1
Rattus norvegicus [14] = assay: Hypolipidemic activity was measured as reduction in rat serum triglyceride after oral administration in male Wistar rats at 3 mg / (kg day);; type: functional; procedure, shortened: as §1
Rattus norvegicus [15] = assay: Hypolipidemic activity was measured as reduction in rat serum triglyceride after oral administration in male Wistar rats at 1 mg / (kg day); type: functional; procedure, shortened: as §1
Rattus norvegicus [16] = assay: Hypolipidemic activity was measured as reduction in rat serum triglyceride after oral administration in male Wistar rats at 200 mg / (kg day); type: functional; procedure, shortened: as §1
Rattus norvegicus [17] = assay: Hypolipidemic activity was measured as reduction in rat serum cholesterol after oral administration in male Wistar rats at 200 mg/(kg day); type: functional; procedure, shortened: as §1
Rattus norvegicus [18] = assay: Hypolipidemic activity was measured as reduction in rat serum cholesterol after oral administration in male Wistar rats at 100 mg / (kg day); type: functional; procedure, shortened: as §1
Rattus norvegicus [19] = assay: Hypolipidemic activity was measured as reduction in rat serum triglyceride after oral administration in male Wistar rats at 50 mg / (kg day); type: functional; procedure, shortened: as §1
Rattus norvegicus [20] = assay: Hypolipidemic activity was measured as reduction in rat serum triglyceride after oral administration in male Wistar rats at 2.5 mg / (kg day); type: functional; procedure, shortened: as §1
Rattus norvegicus [21] = assay: Hypolipidemic activity was measured as reduction in rat serum cholesterol after oral administration in male Wistar rats at 2.5 mg / (kg day); type: functional; procedure, shortened: as §1
Rattus norvegicus [22] = assay: Hypolipidemic activity was measured as reduction in rat serum cholesterol after oral administration in male Wistar rats at 5 mg / (kg day); type: functional; procedure, shortened: as §1
Rattus norvegicus [23] = assay: Hypolipidemic activity was measured as reduction in rat serum triglyceride after oral administration in male Wistar rats at 5 mg / (kg day); type: functional; procedure, shortened: as §1
Rattus norvegicus [24] = assay: Hypolipidemic activity was measured as reduction in rat serum cholesterol after oral administration in male Wistar rats at 50 mg / (kg day); type: functional; procedure, shortened: as §1
Rattus norvegicus [25] = assay: xHypolipidemic activity was measured as reduction in rat serum cholesterol after oral administration in male Wistar rats at 10 mg / (kg day); type: functional; procedure, shortened: as §1
[26] = as §2; type: functional; procedure, shortened: as §3

Structure (SMILES)	Reduction (Rattus norvegicus [1]) [%]	MED (Rattus norvegicus [2])	Reduction (Rattus norvegicus [3]) [%]	therapeutic safety margin (minimum lethal dose / MED) [6]	Reduction (Rattus norvegicus [7]) [%]	Reduction (Rattus norvegicus [8]) [%]	Reduction (Rattus norvegicus [9]) [%]	Reduction (Rattus norvegicus [11]) [%]	Reduction (Rattus norvegicus [12]) [%]	further results
Cc1noc(C)c1C(c1ccc(C(C)C)cc1)N1CCN(CCO)CC1 (stereo not given)	16	2	76	100	84	84	5	77	56	Reduction (Rattus norvegicus [4]): 50%; Reduction (Rattus norvegicus [5]): 7%; Reduction (Rattus norvegicus [10]): 29%
Cc1noc(C)c1C(c1ccc(C(C)C)cc1)N1CCNCC1 (stereo not given)	94	1	76	50	96	86	19	85	82	Reduction (Rattus norvegicus [13]): 72%; Reduction (Rattus norvegicus [14]): 45%; Reduction (Rattus norvegicus [15]): 22%
Cc1cc(C(c2ccc(Cl)cc2)N2CCN(C)CC2)sn1 (stereo not given)	–	–	–	–	2	–	–	–	–	Reduction (Rattus norvegicus [16]): 19%; Reduction (Rattus norvegicus [17]): 67%; Reduction (Rattus norvegicus [18]): 15%
CC(C)c1ccc(C(c2ccns2)N2CCN(C)CC2)cc1 (stereo not given)	–	6	57	14	81	86	–	–	63	Reduction (Rattus norvegicus [19]): 67%; Reduction (Rattus norvegicus [20]): 15%; Reduction (Rattus norvegicus [21]): 26%; Reduction (Rattus norvegicus [22]): 39%; Reduction (Rattus norvegicus [23]): 29%; Reduction (Rattus norvegicus [24]): 82%
CCC(C)c1ccc(C(c2cc(C)ns2)N2CCN(C)CC2)cc1 (stereo not given)	55	14	–	20	87	72	–	67	15	Reduction (Rattus norvegicus [25]): 19%
CN1CCN(C(c2ccccc2)c2ccccc2)CC1 [CYCLIZINE]	–	30	–	–	–	–	–	–	–	Ratio [26]: 10
